# Screens as filed in PubChem.
# OX1R antag-1 = OX1R (human) antagonism; O43613; OX1R-expressing cells, FRET antagonist read-out; inhibition, % at 6.6 µM; 330,000 compounds, 1.8% hits; in the data active = inhibition mostly above about 38%, no sharp cut-off; inactive = mostly below about 40%;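 also: 0% = agonist challenge alone and 100% = reference antagonist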
# Target sequence (O43613 whole entry, looked up): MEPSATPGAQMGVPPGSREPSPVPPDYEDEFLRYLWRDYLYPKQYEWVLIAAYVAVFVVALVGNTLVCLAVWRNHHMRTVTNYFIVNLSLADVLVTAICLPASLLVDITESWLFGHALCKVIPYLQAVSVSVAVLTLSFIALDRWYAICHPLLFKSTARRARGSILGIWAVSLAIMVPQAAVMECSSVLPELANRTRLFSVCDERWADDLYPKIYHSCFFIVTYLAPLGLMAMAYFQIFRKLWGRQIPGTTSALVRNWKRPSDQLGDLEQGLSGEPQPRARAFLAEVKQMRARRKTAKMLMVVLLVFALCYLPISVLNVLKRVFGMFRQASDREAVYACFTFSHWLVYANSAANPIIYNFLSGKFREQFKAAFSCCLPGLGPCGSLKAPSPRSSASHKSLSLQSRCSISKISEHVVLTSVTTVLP
# CHO parental Ca = signal in parental CHO cells, OX1R antagonist counter-screen; 330,000 compounds, 0.63% hits; parental CHO-K1, ATP-induced calcium, Fluo-8 fluorescence; AID 463079; inhibition, % at 5.6 µM;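 active = inhibition above that plate's mean sample inhibition plus 3 SD, cut at about 26% in these data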;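 also: 0% = ATP-challenged DMSO wells and 100% = DMSO wells without ATP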
#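 Measured by: calcium-sensitive Fluo-8 fluorescence / Test system: CHO parental line / Controls: ATP-challenged DMSO wells low, unchallenged DMSO wells high / Measure: % inhibition / Compound: single nominal dose of 5.6 µM per compound / Replicates: single well per compound, no replicates / Reagent: ATP as calcium-mobilizing challenge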
# GPR7 antag = blocks human GPR7 receptor signaling; 290,000 compounds, 1.1% hits; AID 1861; GPR7-expressing cells, fluorescence antagonist assay; P48145; inhibition, % at 4.4 µM; in the data active = inhibition above about 16%, passing the limit was not always enough;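 also: cells stimulated with the agonist NPW; 0% = agonist with vehicle and 100% = vehicle without agonist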
# OX1R antag-2 = antagonists of human orexin 1 receptor; CHO/OX1R cells, Fluo-8 calcium fluorescence, orexin A; inhibition, % at 5 µM; 330,000 compounds, 0.43% hits; AID 434989;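 active = inhibition above its plate's threshold, mean inhibition of all tested compounds on the plate plus 3 SD, cut at about 37% in these data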;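 also: 0% = orexin A challenge wells and 100% = SB-334867-A antagonist wells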
# GalR3 antag = antagonists of human GalR3. inhibition, % at 3 µM. AID 651719. O60755. 360,000 compounds, 0.44% hits. HEK293 GalR3-CNG cAMP membrane potential fluorescence; galR3 body fused to GalR1 C-terminus;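 active = inhibition above the screen-wide average plus 3 SD, cut at about 13% in these data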;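 also: forskolin and galanin both at EC90 stimulate the cells; cAMP rise reported by CNG channel membrane potential dye signal; 0% = forskolin plus galanin with DMSO and 100% = forskolin alone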
# Active calls of the source: *; · = not tested or not shown. The list is not random: actives were taken first. Their share in the collection is about 3.1%.
SMILES,OX1R antag-1,CHO parental Ca,GPR7 antag,OX1R antag-2,GalR3 antag
O=C(Nc1ccc(SC(F)F)cc1)c1ccc2nccnc2c1,51.8*,51.9*,-2.1,85.6*,-4.7
O=C(CN1C(=O)/C(=C\c2ccccc2Br)Oc2ccccc21)NCCCN1CCOCC1,49.0*,-24.2,-5.0,18.8,0.9
C=CCn1c(=O)[nH]c2nc3cc(N=CN(C)C)c(C)cc3nc2c1=O,73.2*,-0.5,-2.8,0.7,-3.1
CCOC(=O)CC(C)(C)/C(C)=N/Nc1ccc([N+](=O)[O-])cc1[N+](=O)[O-],54.4*,18.8,-7.9,-2.7,-5.1
O=C(CSc1cn(CCNC(=O)c2cccs2)c2ccccc12)NC1CCCCC1,41.1*,-5.0,3.7,-14.5,·
O=c1c2ccccc2nc2c3ccccc3cnn12,41.2*,-9.8,-9.7,-18.6,-5.3
COc1ccccc1Nc1nc(N)nc(CSc2nc(C)cc(C)n2)n1,10.8,-15.9,7.6,-13.4,-5.8
COCC1CCN(C(=O)c2ccc3oc(C(C)C)nc3c2)C1 (stereo not drawn),·,·,·,·,-6.6
CCc1ccc(OCC(=O)NNC(=O)c2cc3ccccc3o2)cc1,9.1,52.7*,-17.2,-0.5,-2.8
Cc1ccccc1COC(=O)c1cc([N+](=O)[O-])ccc1N1CCOCC1,1.6,-24.2,3.6,-39.0,1.7
C[C@H](CO)N1C[C@H](C)[C@@H](CN(C)C(=O)Nc2ccc(C(F)(F)F)cc2)Oc2c(NC(=O)Nc3ccc(C(F)(F)F)cc3)cccc2C1=O,9.3,41.5*,·,23.7,-9.5
Cc1ccc(NC(=O)C2C(c3ccccc3)C2(Cl)Cl)c(C)c1 (stereo not drawn),76.8*,6.9,-15.9,9.7,-2.1
COC(=O)c1ccccc1S(=O)(=O)N1CCC(C(=O)OCc2ccc([N+](=O)[O-])cc2)CC1,18.5,-1.1,·,-6.5,-3.2
CN(CCO)C(=O)c1nc[nH]c1C(=O)N1CCN(c2ccccc2)CC1,·,·,·,·,-4.0
COc1ccc2nc(Nc3ccccc3OC)sc2c1,14.0,-11.9,0.1,-32.1,5.0
CC(C)C(NS(=O)(=O)c1cccc2nsnc12)C(=O)NC1CCCCC1 (stereo not drawn),75.1*,-11.0,1.2,-0.4,-5.8
O=C(NC1CCCC1)c1ccc2c(c1)S(=O)(=O)c1ccccc1C2=O,64.6*,-16.1,·,-16.0,-0.2
COc1ccc(CNC(=O)CN(c2ccccc2)S(=O)(=O)N(C)C)cc1,12.7,-0.7,-6.2,-14.2,-0.5
O=C1NCCCC1C(=O)N/N=C/c1cccc([N+](=O)[O-])c1 (stereo not drawn),24.5,6.6,-18.7,2.3,-3.0
O=C(NCCOC(=O)c1ccc([N+](=O)[O-])cc1)c1cccnc1,68.7*,1.8,-3.1,-9.2,-0.9
c1nc2sc3c(c2c2nnnn12)CCCC3,14.7,-16.8,18.2*,-16.1,-4.3
CCCc1cc(=O)[nH]c(Nc2ccc(Cl)cc2)n1,23.2,79.0*,-14.3,21.6,-6.4
O=C(OCC(=O)N1CCC(c2ccccc2)=N1)c1ccc(Cl)s1,33.7*,-16.2,·,33.5,-5.2
O=Cc1ccccc1Oc1ccccc1,2.0,3.2,-15.2,1.6,-3.8
CC(C)(C)c1cc(NCCCn2ccnc2)n2ncc(-c3ccc(Cl)cc3)c2n1,6.2,-26.1,0.8,-30.3,-7.3
SMILES,OX1R antag-1,CHO parental Ca,GPR7 antag,OX1R antag-2,GalR3 antag
C#CCN1CC(COc2ccccc2)Oc2cccc(Oc3ccc(SC)c(C)c3)c2S1(=O)=O (stereo not drawn),·,·,·,·,-6.4
COc1cccc(OCC(=O)N(Cc2nc(-c3ccc(Cl)cc3)no2)C(C)C)c1,46.7*,-15.6,-9.0,-10.0,-0.9
CCN(Cc1nc2cc(Cl)ccc2c(=O)[nH]1)C(=O)c1nn(C)c(=O)c2ccccc12,38.5*,-11.6,·,-15.2,-3.0
COc1ccc2nc(C)cc(SCC(=O)NNC(=O)COc3cccc4ccccc34)c2c1,71.0*,-16.1,-1.6,13.8,-4.0
C=CCN=C1NC(c2ccc(C(F)(F)F)cc2)C(C(=O)OC)=C(C)N1Cc1ccccc1C(F)(F)F (stereo not drawn),·,·,·,·,-4.3
Nc1c(C(=O)c2ccc(Br)cc2)oc2ccccc12,26.8,-8.8,-8.6,-3.7,-7.1
CCn1c(SCc2cccc(F)c2)nnc1-c1cccnc1,0.9,2.9,18.6*,5.3,-2.0
CC(=O)Nc1ncc(Cc2cccc(Cl)c2Cl)s1,16.4,-1.9,-7.1,-10.4,-4.4
COc1ccccc1NC(=O)c1nn(-c2ccc(F)c(F)c2)ccc1=O,20.5,4.4,-9.4,-9.1,-0.7
COc1ccc(N2CCN(C(=O)c3cc4c(s3)CCCCC4)CC2)cc1,2.3,-20.9,·,-27.4,-2.5
O=C(NCC(c1ccco1)N1CCCCC1)c1ccc([N+](=O)[O-])s1 (stereo not drawn),56.4*,-22.5,·,-36.4,-7.0
Cc1ccc(S(=O)(=O)N2CCC[C@H]2C(=O)NC2=NCCS2)cc1,·,·,·,·,-6.4
CCCCNC(=O)c1cc2c(=O)n3cccc(C)c3nc2n(Cc2ccncc2)c1=N,41.2*,-16.3,-19.4,-21.8,-7.2
O=C(NC1CCCC1)C(c1ccco1)N1CCN(c2c(Cl)cncc2Cl)CC1 (stereo not drawn),·,·,·,·,-8.3
CC1CCCCC1NS(=O)(=O)c1ccc(S(=O)(=O)N2CCCC2)cc1 (stereo not drawn),18.7,-14.0,15.4*,-30.7,0.7
Cc1ccc(C)c(C(=O)N(Cc2nc(-c3ccc(Cl)cc3)no2)C(C)C)c1,28.5,35.5*,-6.5,-31.2,5.1
CCNC(=O)C1(C)CCCN(C(=O)c2sccc2C)C1 (stereo not drawn),·,·,·,·,-5.3
O=C(Nc1ccncc1)c1cc(C2CCCCN2C(=O)CCCc2ccccc2)on1 (stereo not drawn),·,·,·,·,-6.3
Cc1cc2cc(CCNC(=O)C(=O)c3c[nH]c4ccccc34)c(=O)[nH]c2cc1C,65.2*,-20.1,3.8,1.6,-2.8
O=C(Nc1cccn(Cc2c(Cl)cccc2Cl)c1=O)c1c(Cl)cccc1Cl,55.7*,3.1,-13.0,8.0,-4.9
FC(F)(F)c1cc(CCN2CCNC[C@@H]2CC2CCCCC2)cc(C(F)(F)F)c1,-5.6,51.2*,·,11.8,-2.9
COC(=O)C1=C(C)N(Cc2cccc(C(F)(F)F)c2)C(=NCC2CC2)NC1c1ccccc1 (stereo not drawn),·,·,·,·,-7.2
COCCN1CCn2c(nc3cc([N+](=O)[O-])ccc32)C1,40.1*,-13.0,-6.2,-2.1,2.1
C=C(C)CNC(=S)N=Nc1c(O)[nH]c2ccc([N+](=O)[O-])cc12,34.0,-10.0,-9.3,-14.0,12.1
Cc1cccc(NC(=O)C2C(c3ccccc3)C2(Cl)Cl)c1 (stereo not drawn),27.1,17.3,-17.7,-7.3,11.4
Cc1ccc(S(=O)(=O)N2[C@@H](c3ccc(Cl)cc3)C(C(=O)O)=CC[C@H]2c2cccc(Cl)c2)cc1,9.7,8.9,·,-20.9,2.1
c1ccc(CNc2c(C3CCNCC3)nc3scc(-c4ccccc4)n23)cc1,·,·,·,·,-5.6
CCOC(=O)C1=CCN(S(=O)(=O)c2ccc(F)cc2)C1c1ccc(Cl)cc1 (stereo not drawn),·,·,·,·,-6.4
